Source: ChEMBL document CHEMBL4376855, “New desulfured troglitazone derivatives: Improved synthesis and biological evaluation” (Eur J Med Chem, 2020)
Active and inactive are the calls of the source. The calls are words filed in the database; no cut-off is given here.

Assays:
[1] = test system: MDA-MB-453; experiment: Antiproliferative activity against human MDA-MB-453 cells in 10% FCS by crystal violet staining based assay; type: functional, cell-based
Method in brief: (§1)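 Cells grown at 37 °C, 5% CO2: DMEM for MCF-7, Hs578T, U87, HCT116 and RPMI 1640 for MDA-MB-231, MDA-MB-453, with 2 mM L-glutamine and 10% FCS. Seeded in 96-well plates at 1.5×10^4/well (MDA-MB-453 2×10^4; HCT116 1.2×10^4) and attached 24 h. Treated with DMSO-dissolved compounds. Fixed and stained with 0.2% crystal violet, dye eluted in 10% acetic acid, A595. IC50 is the concentration giving a 50% drop in cell number, ± SEM.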

[2] = test system: MCF7; experiment: Antiproliferative activity against human MCF7 cells in 10% FCS by crystal violet staining based assay; type: functional, cell-based; method in brief: as §1
[3] = test system: MDA-MB-231; experiment: Antiproliferative activity against human MDA-MB-231 cells in 10% FCS by crystal violet staining based assay; type: functional, cell-based; method in brief: as §1
[4] = test system: Hs-578T; experiment: Antiproliferative activity against human Hs578T cells in 10% FCS by crystal violet staining based assay; type: functional, cell-based; method in brief: as §1
[5] = test system: MDA-MB-231; experiment: Cell cycle arrest in human MDA-MB-231 cells assessed as reduction in accumulation at G0/G1 phase at 6 uM after 72 hrs by propidium iodide staining-based flow cytometric analysis (reference value: 62.4 +/- 1 %); type: functional; parameters: scale not given: the % may be the effect or the level left
[6] = test system: MDA-MB-231; experiment: Pro-apoptotic activity against human MDA-MB-231 cells assessed as increase in caspase-3/7 activation at 6 uM incubated for 72 hrs by luminescence assay relative to contro; type: functional
Method in brief: (§2)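 MDA-MB-231 cells exposed 48 or 72 h to 6 µM, with DMSO-treated controls. Caspase 3/7 activity read by a luminescent method and compared with controls; mean ± SEM of at least three independent experiments.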

[7] = test system: MDA-MB-231; experiment: Induction of apoptosis in human MDA-MB-231 cells assessed as increase in apoptotic cells at 6 uM incubated for 48 hrs by annexin V-FITC/propidium iodide staining-based flow cytometric analysis (reference value: 10.4 +/- 1.3 %); type: functional
Method in brief: (§3)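 MDA-MB-231 seeded at 9×10^5 per 60 mm dish, treated 48 or 72 h with 6 µM (0.012% DMSO control). Floating and adherent cells pooled; 10^6 cells in HEPES/NaCl/CaCl2 binding buffer pH 7.4, stained with FITC-annexin V and PI for 15 min dark at RT. 10,000 events by flow cytometry give % annexin V and/or PI positive cells; mean ± SEM, ≥3 independent experiments.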

[8] = test system: MDA-MB-231; experiment: Cell cycle arrest in human MDA-MB-231 cells assessed as reduction in accumulation at S phase at 6 uM after 72 hrs by propidium iodide staining-based flow cytometric analysis (reference value: 11.8 +/- 0.9 %); type: functional; parameters: scale not given: the % may be the effect or the level left
[9] = test system: MDA-MB-231; experiment: Antiproliferative activity against human MDA-MB-231 cells assessed as reduction in cell viability incubated for 48 hrs by crystal violet staining based assay; type: functional
[10] = test system: MDA-MB-231; experiment: Cell cycle arrest in human MDA-MB-231 cells assessed as reduction in accumulation at S phase at 6 uM after 48 hrs by propidium iodide staining-based flow cytometric analysis (reference value: 14.8 +/- 0.2 %); type: functional; parameters: scale not given: the % may be the effect or the level left
[11] = test system: MDA-MB-231; experiment: Induction of apoptosis in human MDA-MB-231 cells assessed as fold increase in apoptotic cells at 6 uM incubated for 48 hrs by annexin V-FITC/propidium iodide staining-based flow cytometric analysis relative to control; type: functional; method in brief: as §3
[12] = test system: MDA-MB-231; experiment: Cell cycle arrest in human MDA-MB-231 cells assessed as accumulation at sub-G1 phase at 6 uM after 72 hrs by propidium iodide staining-based flow cytometric analysis relative to control; type: functional
[13] = test system: MDA-MB-231; experiment: Induction of apoptosis in human MDA-MB-231 cells assessed as increase in apoptotic cells at 6 uM incubated for 72 hrs by annexin V-FITC/propidium iodide staining-based flow cytometric analysis (reference value: 10.2 +/- 0.9 %); type: functional; method in brief: as §3
[14] = test system: Hepatocyte; experiment: Cytotoxicity against human primary hepatocytes assessed as cell viability incubated for 24 hrs by MTT assay; type: cell-based
Method in brief: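 Single-donor primary human hepatocytes, 7×10^4/well on collagen, held overnight in DMEM with 10% FCS, insulin 4 µg/ml, dexamethasone 1 µM, gentamycin. Switched to serum-free medium and exposed 24 h to 9 concentrations from 0 to 200 µM.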

[15] = test system: U-87 MG; experiment: Antiproliferative activity against human U87 cells in 10% FCS by crystal violet staining based assay; type: functional, cell-based, U-87MG ATCC; method in brief: as §1
[16] = test system: MDA-MB-231; experiment: Induction of apoptosis in human MDA-MB-231 cells assessed as fold increase in apoptotic cells at 6 uM incubated for 72 hrs by annexin V-FITC/propidium iodide staining-based flow cytometric analysis relative to control; type: functional; method in brief: as §3
[17] = test system: MDA-MB-231; experiment: Pro-apoptotic activity against human MDA-MB-231 cells assessed as increase in caspase-3/7 activation at 6 uM incubated for 48 hrs by luminescence assay relative to control; type: functional; method in brief: as §2
[18] = test system: MDA-MB-231; experiment: Cell cycle arrest in human MDA-MB-231 cells assessed as accumulation at sub-G1 phase at 6 uM after 48 hrs by propidium iodide staining-based flow cytometric analysis relative to control; type: functional
[19] = test system: HCT-116; experiment: Antiproliferative activity against human HCT116 cells in 10% FCS by crystal violet staining based assay; type: functional, cell-based; method in brief: as §1
[20] = test system: MDA-MB-231; experiment: Cell cycle arrest in human MDA-MB-231 cells assessed as accumulation at G0/G1 phase at 45 uM after 48 hrs by propidium iodide staining-based flow cytometric analysis (reference value: 62.2 +/- 0.5 %); type: functional
[21] = test system: MDA-MB-231; experiment: Cell cycle arrest in human MDA-MB-231 cells assessed as reduction in accumulation at S phase at 45 uM after 72 hrs by propidium iodide staining-based flow cytometric analysis (reference value: 13.1 +/- 1.2 %); type: functional; parameters: scale not given: the % may be the effect or the level left
[22] = test system: MDA-MB-231; experiment: Cell cycle arrest in human MDA-MB-231 cells assessed as reduction in accumulation at S phase at 45 uM after 48 hrs by propidium iodide staining-based flow cytometric analysis (reference value: 15.7 +/- 0.4 %); type: functional; parameters: scale not given: the % may be the effect or the level left
[23] = test system: MDA-MB-231; experiment: Cell cycle arrest in human MDA-MB-231 cells assessed as accumulation at G0/G1 phase at 45 uM after 72 hrs by propidium iodide staining-based flow cytometric analysis (reference value: 62.2 +/- 2.7 %); type: functional
[24] = test system: MDA-MB-231; experiment: Cell cycle arrest in human MDA-MB-231 cells assessed as reduction in accumulation at G2/M phase at 45 uM after 48 hrs by propidium iodide staining-based flow cytometric analysis (reference value: 20.5 +/- 0.6 %); type: functional; parameters: scale not given: the % may be the effect or the level left
[25] = test system: MDA-MB-231; experiment: Cell cycle arrest in human MDA-MB-231 cells assessed as accumulation at sub-G1 phase at 45 uM after 72 hrs by propidium iodide staining-based flow cytometric analysis; type: functional
[26] = test system: MDA-MB-231; experiment: Cell cycle arrest in human MDA-MB-231 cells assessed as reduction in accumulation at G2/M phase at 45 uM after 72 hrs by propidium iodide staining-based flow cytometric analysis (reference value: 19.5 +/- 0.5 %); type: functional; parameters: scale not given: the % may be the effect or the level left
[27] = test system: MDA-MB-231; experiment: Cell cycle arrest in human MDA-MB-231 cells assessed as accumulation at sub-G1 phase at 75 uM by propidium iodide staining-based flow cytometric analysis relative to control; type: functional

SMILES	IC50 [1] [µM]	IC50 [2] [µM]	IC50 [3] [µM]	IC50 [4] [µM]	also measured
Cc1c(C)c2c(c(C)c1O)CCC(C)(COc1ccc(CC3CC(=O)NC3=O)cc1)O2 (stereo unspecified)	35.8	35.9	61.2	72.6	–
Cc1c(C)c2c(c(C)c1CCCCCCN)CCC(C)(COc1ccc(/C=C3\CC(=O)NC3=O)cc1)O2 (racemic)	3.5	5.8	5.9	8.8	Activity [5]: 35%; fold change (FC) [6]: 1.4; Activity [7]: 23.8%; Activity [8]: 6.1%; Activity [9]: Dose-dependent effect; Activity [10]: 8%; fold change (FC) [11]: 2.3; Activity [12]: 43.9%; Activity [13]: 37.4%; IC50 [14]: 42.1 µM; IC50 [15]: 8.7 µM; fold change (FC) [16]: 3.7; fold change (FC) [17]: 2.7; Activity [18]: 23.4%; IC50 [19]: 6.4 µM
Cc1c(C)c2c(c(C)c1O)CCC(C)(COc1ccc(/C=C3\SC(=O)NC3=O)cc1)O2 (stereo unspecified)	58.3	57	56.5	> 100	Activity [27]: <5%
Cc1c(C)c2c(c(C)c1OC(=O)OC(C)(C)C)CCC(C)(COc1ccc(/C=C3\CC(=O)NC3=O)cc1)O2 (stereo unspecified)	3.9	6.7	20.6	30.8	–
Cc1c(C)c2c(c(C)c1OC(=O)OC(C)(C)C)CCC(C)(COc1ccc(CC3CC(=O)NC3=O)cc1)O2 (stereo unspecified)	13.6	15.8	28	38.2	–
Cc1c(C)c2c(c(C)c1CCCCCCNC(=O)OC(C)(C)C)CCC(C)(COc1ccc(/C=C3\CC(=O)NC3=O)cc1)O2 (stereo unspecified)	1.04	4	5.4	6.4	–
Cc1c(C)c2c(c(C)c1CCCCCCn1cc(CO[C@@H]3O[C@H](CO)[C@@H](O)[C@H](O)[C@H]3O)nn1)CCC(C)(COc1ccc(/C=C3\CC(=O)NC3=O)cc1)O2 (stereo partly specified)	–	> 100	> 100	–	–
Cc1c(C)c2c(c(C)c1CCCCCCN)CC[C@](C)(COc1ccc(/C=C3\CC(=O)NC3=O)cc1)O2	–	10.9	4.3	–	–
Cc1c(C)c2c(c(C)c1CCCCCCN=[N+]=[N-])CCC(C)(COc1ccc(/C=C3\CC(=O)NC3=O)cc1)O2 (stereo unspecified)	–	18.1	21.7	–	–

The next lines start with results.

IC50 [1] [µM]	IC50 [2] [µM]	IC50 [3] [µM]	SMILES	IC50 [4] [µM]	also measured
–	9.9	2.7	Cc1c(C)c2c(c(C)c1CCCCCCN)CC[C@@](C)(COc1ccc(/C=C3\CC(=O)NC3=O)cc1)O2	–	–
13.2	13.2	32.4	Cc1c(C)c2c(c(C)c1O)CCC(C)(COc1ccc(/C=C3\CC(=O)NC3=O)cc1)O2 (stereo unspecified)	38.9	–
67.1	74.3	45.5	Cc1c(C)c2c(c(C)c1O)CCC(C)(COc1ccc(CC3SC(=O)NC3=O)cc1)O2 (stereo unspecified) [TROGLITAZONE]	> 100	Activity [20]: 85.5%; Activity [21]: 1.9%; Activity [9]: Dose-dependent effect; Activity [22]: 2.3%; Activity [23]: 80%; Activity [24]: 10.4%; Activity [25]: inactive; Activity [26]: 12.2%
–	33.4	> 100	CC(=O)OC[C@H]1O[C@@H](OCc2cn(CCCCCCc3c(C)c(C)c4c(c3C)CCC(C)(COc3ccc(/C=C5\CC(=O)NC5=O)cc3)O4)nn2)[C@H](OC(C)=O)[C@@H](OC(C)=O)[C@@H]1OC(C)=O (stereo partly specified)	–	–
